Test results published in ChEMBL document CHEMBL1143314, “Bone selective effect of an estradiol conjugate with a novel tetracycline-derived bone-targeting agent” (2009).
Values belong to the compound of their own block, whether it stands above or below them. Active and inactive are the calls of the source. The rule behind the calls is not given here.

What was measured:
Hydroxyapatite [1] = experiment: Binding affinity to bone mineral hydroxyapatite
How it was run: (§1)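 Analyte 10^-5 M final in 50 mM Tris–HCl pH 7.4, 1% DMSO (from 10^-3 M DMSO stock), mixed by inversion 4 min with HA slurry (0.5 g/100 mL) or buffer alone, centrifuged 12,000g 3 min. Supernatant UV-vis scanned 220–520 nm; concentration at λmax by Beer–Lambert; fraction adsorbed calculated. Tetracycline reference set to index 100.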

Hydroxyapatite [2] = experiment: Binding affinity to bone mineral hydroxyapatite assessed as binding index; how it was run: as §1
Hydroxyapatite [3] = experiment: Binding affinity to bone mineral hydroxyapatite relative to tetracyclin; how it was run: as §1
Rattus norvegicus [4] = experiment: Antibone resorptive activity in sc dosed Sprague-Dawley rat assessed as inhibition of bilaterally ovariectomization-induced decrease in body weight normalized femoral mass administered 4 days after sugery at three times per week schedule for 6 weeks; type: functional
How it was run: (§2)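 Three-month-old female Sprague–Dawley rats, bilaterally ovariectomized or sham-operated, given vehicle or drug s.c. three times weekly from 4 days post-surgery for 6 weeks. Excised femur and uterus weighed, normalized to body mass. Percent effect = (treatment − OVX control)/(sham − OVX control); n = 6–10 per group; mean SEM; ED50 from dose–response curves.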

Rattus norvegicus [5] = experiment: Antibone resorptive activity in sc dosed Sprague-Dawley rat assessed as inhibition of bilaterally ovariectomization-induced decrease in body weight normalized uterine mass administered 4 days after sugery at three times per week schedule for 6 weeks; type: functional; how it was run: as §2

Activity (Hydroxyapatite [1]): inactive
Compound: NC(=O)C1C(=O)CCCC1=O

Activity (Hydroxyapatite [2]): 100
Compound: CN(C)[C@@H]1C(O)=C(C(N)=O)C(=O)[C@@]2(O)C(O)=C3C(=O)c4c(O)cccc4[C@@](C)(O)[C@H]3C[C@@H]12

Activity (Hydroxyapatite [1]): inactive
Compound: NC(=O)c1c(O)cccc1O

Second part, the compound before the results:

Compound: NC(=O)c1c(O)ccc(N)c1O
Activity (Hydroxyapatite [3]): 50%

Compound: C[C@]12CC[C@@H]3c4ccc(O)cc4CC[C@H]3[C@@H]1CC[C@@H]2O [ESTRADIOL]
Activity (Rattus norvegicus [4]): Dose-dependent effect | ED50 (Rattus norvegicus [4]): 0.01 µmol/kg | ED50 (Rattus norvegicus [5]): 0.009 µmol/kg

Compound: O=C(O)c1c(O)cccc1O
Activity (Hydroxyapatite [1]): inactive
